# Assay outcomes as filed in PubChem.
# An excerpt weighted towards active compounds, which were near 1.8% of everything screened.
# PME-1 inh: PME-1 inhibitors via competitive probe labeling, primary screen, biochemical, fluorescence polarization, FP-Rh probe, HTS | inhibition, % at 5.9 µM | AID 2130, 2009 | hit rate 0.53% among 320,000 | recombinant PME-1;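 active = inhibition above the campaign mean of all compounds plus 3 SD, cut at about 26% in these data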;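 also: competitive labeling of PME-1 active site by serine hydrolase directed probe; 0% = PME-1 with DMSO and 100% = wells lacking PME-1 enzyme; inhibitors block probe labeling so polarization falls and inhibition rises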
# Target sequence (Q9Y570 whole entry, looked up): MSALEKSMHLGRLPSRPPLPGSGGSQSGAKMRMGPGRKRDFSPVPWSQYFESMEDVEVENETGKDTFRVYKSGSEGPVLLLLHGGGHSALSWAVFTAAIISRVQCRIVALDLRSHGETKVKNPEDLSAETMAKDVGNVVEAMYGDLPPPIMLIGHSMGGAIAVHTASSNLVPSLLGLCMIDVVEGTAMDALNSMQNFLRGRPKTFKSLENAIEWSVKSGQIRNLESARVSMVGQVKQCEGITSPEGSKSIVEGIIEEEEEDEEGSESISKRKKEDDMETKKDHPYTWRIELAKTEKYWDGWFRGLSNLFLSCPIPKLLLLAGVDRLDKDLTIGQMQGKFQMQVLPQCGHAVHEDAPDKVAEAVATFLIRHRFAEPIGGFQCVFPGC
# SIAE inh: human SIAE inhibitors, primary screen, biochemical, fluorescence polarization, FP-Rh probe, 1536-well HTS; AID 1053197, 2014; SIAE FP-Rh probe binding; inhibition, % at 9.66 µM; hit rate 0.69% among 370,000; Sialate O-acetylesterase (Homo sapiens), Q9HAT2;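 active = inhibition above a cutoff: mean of compounds within the control limits plus 3 SD of those, cut at about 17% in these data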;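 also: 0% = plate median of compound wells and 100% = probe without SIAE protein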
# HTRA1 inhibitor: HTRA1 serine protease inhibitors, primary screen, biochemical, fluorescence polarization, HTS | Q92743 | recombinant HTRA1, FP-rhodamine activity-based probe | inhibition, % at 5.96 µM | hit rate 0.5% among 340,000 | AID 504803, 2011; in the data active = inhibition above about 36%;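 also: 0% = enzyme with DMSO and 100% = wells lacking enzyme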
# Fam108B counter: mouse Fam108B serine hydrolase inhibitors, primary screen, counter-screen for RBBP9 inhibitor project, biochemical, fluorescence polarization | inhibition, % at 9.51 µM | hit rate 0.33% among 300,000 | AID 1947, 2009 | recombinant Fam108B, FP-Rh probe fluorescence polarization;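 active = inhibition above the screen mean inhibition plus 3 SD, computed separately per campaign, cut at about 18% in these data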;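 also: inhibitors lower polarization as less probe binds the enzyme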
# TCR CD3 inh: inhibitors of human TCR-CD3 interaction, primary screen, biochemical, fluorescence, TAMRA-labeled TCR probe; T-cell receptor (TCR); hit rate 0.37% among 360,000; inhibition, % at 9.4 µM;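 also: recombinant mutant TCR 2C K166C tagged with TAMRA read by polarization; 0% = receptor in buffer alone and 100% = receptor with positive control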
# ABHD4 inh: ABHD4 inhibitors, primary screen, biochemical, fluorescence polarization, mouse; purified mABHD4, FP-Rh probe fluorescence polarization; inhibition, % at 8.92 µM; hit rate 0.54% among 370,000; AID 720543, 2013;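 active = inhibition exceeding the mean over every tested compound plus 3 SD, cut at about 30% in these data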;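 also: 0% = plate median of compound wells and 100% = S159A mutant with DMSO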
# Target sequence (Q8VD66 whole entry, looked up): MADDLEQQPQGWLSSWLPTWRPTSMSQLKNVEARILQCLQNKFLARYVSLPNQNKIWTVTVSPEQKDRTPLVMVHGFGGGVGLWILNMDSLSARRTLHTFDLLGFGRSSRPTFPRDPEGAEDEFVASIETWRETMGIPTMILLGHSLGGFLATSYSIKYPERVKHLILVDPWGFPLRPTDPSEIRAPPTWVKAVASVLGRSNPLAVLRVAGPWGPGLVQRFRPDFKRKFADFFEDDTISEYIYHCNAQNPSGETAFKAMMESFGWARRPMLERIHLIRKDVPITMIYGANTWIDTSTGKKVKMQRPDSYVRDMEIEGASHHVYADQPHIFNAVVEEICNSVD
#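 Material: mouse ABHD4 enzyme, wild type; Benchmarks: S159A mutant high control, sample median low control; Buffer or medium: HEPES pH 7.0, NaCl, Pluronic buffer; Signal: fluorescence polarization; Read-out: percent inhibition of probe binding, normalized to plate controls; Timing: pre-incubation 45 min, probe exposure 60 min, at 25 °C; Dosing: 8.92 µM, single dose.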
# HTRA1 inh conf: HTRA1 protease inhibitors, retest, confirmation, biochemical, fluorescence polarization; recombinant HTRA1, FP-rhodamine activity-based probe; hit rate 66% among 1,600; shares compounds with HTRA1 inhibitor; inhibition, % at 5.96 µM;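 active = mean inhibition over three repeats above a set limit taken from the earlier primary screen, cut at about 37% in these data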;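 also: 0% = HTRA1 with DMSO and 100% = wells lacking HTRA1; inhibitors block probe binding so polarization drops and inhibition rises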
# BSA TAMRA ctr: compounds interfering with TAMRA-BSA probe, counter-screen for TCR-CD3 interaction inhibitor project, biochemical, fluorescence, TAMRA-labeled BSA; shares compounds with TCR CD3 inh; TAMRA-labeled BSA probe fluorescence counterscreen; inhibition, % at 9.4 µM; hit rate 10% among 1,200; in the data active = inhibition above about 23%;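 also: 0% = buffer low control and 100% = reference high control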
# TCR-CD3 inh conf: TCR-CD3 interaction inhibitors, retest, confirmation, biochemical, fluorescence, TAMRA-labeled TCR probe; shares compounds with TCR CD3 inh; TAMRA-labeled TCR probe fluorescence binding assay; inhibition, % at 9.4 µM; hit rate 48% among 1,200
# mABHD4 conf: ABHD4 inhibitors, retest, confirmation, biochemical, fluorescence polarization, mouse. AID 720658, 2013. hit rate 55% among 1,800. shares compounds with ABHD4 inh. inhibition, % at 8.92 µM. purified mABHD4, FP-Rh probe fluorescence polarization;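 active = mean inhibition across replicates above the hit cutoff set in the primary screen, cut at about 30% in these data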;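 also: 0% = wild-type ABHD4 with DMSO and 100% = catalytically dead S159A mutant with DMSO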
# Active calls of the source: *; · = no result given. Rule as the data show it, unless noted: active = inhibition above about 19%; inactive = the rest.
SMILES,PME-1 inh,SIAE inh,HTRA1 inhibitor,Fam108B counter,TCR CD3 inh,ABHD4 inh,HTRA1 inh conf,mABHD4 conf,others
CC(=O)Nc1ccc(-c2ccnc3c2CC(C)(C(=O)NC(C)C)O3)cc1 (configuration not stated),·,-2.2,·,·,-2.1,-8.6,·,·,
Cc1ccc2c(c1)C1CS(=O)(=O)N(Cc3ccc(F)cc3)CN1C2 (configuration not stated),·,-4.6,·,·,·,-5.5,·,·,
CC1OC(OC2C(Oc3c(-c4ccc(O)cc4)oc4cc(O)cc(O)c4c3=O)OC(COC3O[C@@H](C)[C@H](O)[C@@H](O)C3O)C(O)C2O)C(O)C(O)C1O (some centres not stated),5.9,4.9,7.9,0.6,7.5,3.0,·,·,
CN(C)CC(=O)N[C@H]1C[C@@H]2O[C@@H](CO)CC[C@@H]2O[C@@H]1CCc1ccc(C2=CCCCC2)cc1,·,0.0,·,·,·,4.9,·,·,
C=CCN1[C@@H](C)COc2cc(N3CCCC3)ccc2S1(=O)=O,·,-1.7,·,·,·,7.3,·,·,
Cc1cccc(C)c1N=Nc1c(C)cc(O)cc1C,3.4,10.7,47.0*,4.7,3.0,32.4*,50.5*,38.5*,
O=C(O)c1cccc(N/N=C(\N=Nc2ccccc2)c2ccccc2)c1,10.5,6.6,59.0*,8.0,5.6,71.5*,73.8*,103.9*,
O=C(c1ccc(C#Cc2ccccc2)cc1)N1CCC(O)CC1,·,-0.2,·,·,·,-2.6,·,·,
C[C@@H](/C=C/C(=O)OC(C)(C)C)Sc1ccc(C(C)(C)C)cc1,·,-4.6,·,·,·,-1.5,·,·,
Oc1cc(CNC2CCCCC2)c(O)cc1CNC1CCCCC1,·,2.7,48.3*,·,6.3,38.0*,63.9*,55.7*,
O=S(=O)(O)c1cc(Cl)cc(N=Nc2ccc(O)cc2O)c1O,·,6.8,39.8*,·,64.8*,69.7*,38.2*,-14.4,BSA TAMRA ctr=65.4*;TCR-CD3 inh conf=54.0*
NC(=S)NNc1cccc2cccnc12,11.1,5.9,46.4*,7.1,19.1*,32.4*,26.8,52.2*,BSA TAMRA ctr=-5.2;TCR-CD3 inh conf=3.3
O=S(=O)(c1ccc(Br)cc1Cl)N1CCN(CCO)CC1,-2.0,5.0,1.1,0.9,1.9,0.9,·,·,
CCOC(=O)c1c2c(n(Cc3ccccc3)c1C)C(=O)C(=O)c1ccccc1-2,·,13.0,46.0*,·,9.9,38.5*,43.0*,53.8*,
CCOC(=O)c1ccc(N/C=C/C(=O)C(C)(C)C)cc1,1.1,4.3,-2.2,3.6,-0.5,-6.2,·,·,
OC(c1ccccc1)(c1ccccc1)c1cnc2ccccn12,·,-1.6,·,·,·,-4.8,·,·,
COc1ccc2nc(C)cc(SCC(=O)N/N=C/c3ccc(O)c(O)c3)c2c1,5.2,-5.0,38.0*,-0.3,40.1*,18.0,59.4*,·,BSA TAMRA ctr=-14.7;TCR-CD3 inh conf=70.6*
CCCCCCCCCCCCCCC(O)C[N+](C)(CCO)CCO (configuration not stated),·,-6.8,54.4*,·,-0.1,44.9*,54.8*,48.1*,
Cc1ccc(NC(=S)NNc2ccc(C(=O)O)cc2[N+](=O)[O-])cc1C,12.7,7.5,48.8*,5.1,28.1*,69.5*,40.6*,47.4*,BSA TAMRA ctr=-4.3;TCR-CD3 inh conf=14.9
COCCNC(=S)N/N=C(\C)c1ccccc1O,3.0,2.8,0.1,2.0,0.1,0.6,·,·,
Cc1ccc(N2NC(=O)/C(=C\c3cc4c(cc3[N+](=O)[O-])OCO4)C2=O)cc1C,13.1,16.7,62.7*,12.3,-0.8,46.7*,37.4*,47.0*,
C=CCOC(=O)N[C@H](c1ccc2ccccc2c1)[C@H](C)/C=C/CC(=O)OC,·,-3.8,·,·,·,-4.3,·,·,
Cc1ccc(/C=N/Nc2ccc(C(=O)O)cc2)o1,-3.9,-2.4,5.3,2.1,0.7,1.9,·,·,
O=[N+]([O-])c1ccc(Cl)c2c1C1C=CCC1C(c1ccccn1)N2 (configuration not stated),5.2,11.6,59.8*,7.3,3.0,43.1*,43.2*,73.7*,
COc1ccc(CCn2c(O)cc3nn(-c4nc5ccccc5s4)c(=O)c-3c2C)cc1,0.1,2.3,41.7*,8.1,1.0,36.9*,88.0*,16.5,
SMILES,PME-1 inh,SIAE inh,HTRA1 inhibitor,Fam108B counter,TCR CD3 inh,ABHD4 inh,HTRA1 inh conf,mABHD4 conf,others
Cc1ccc(Cn2nnc3c2-c2ccccc2S(=O)(=O)N(C2CC2)C3)cc1,·,-3.1,·,·,·,-1.7,·,·,
Clc1cccc(-c2ccc(C3Nc4cccc5cccc(c45)N3)o2)c1,·,·,3.1,·,·,·,·,·,
Cc1coc2c1C(=O)C(=O)c1c-2ccc2c1CCCC2(C)C,7.9,13.1,67.2*,7.5,122.7*,49.5*,66.3*,57.8*,BSA TAMRA ctr=-1.4;TCR-CD3 inh conf=0.7
CC(=O)c1sc(N/N=C\c2c(O)ccc3ccccc23)nc1C,19.9,13.9,38.6*,16.1,7.4,31.1*,43.6*,28.0,
Cn1c2ccccc2c2ccc3c(c21)C(=O)C=CC3=O,·,-2.1,40.2*,·,8.4,42.0*,63.1*,72.0*,
S=C(Nc1ccccc1)OC1CCC12CCC(c1ccccc1)CC2 (configuration not stated),·,-5.8,·,·,·,-22.4,·,·,
S=C1NC2(CCCCC2)NN1c1ccccc1,-4.1,3.6,1.1,4.3,2.3,6.7,·,·,
Oc1cc(Br)ccc1C=Nc1ccc(N2CCCCC2)cc1,0.2,2.9,52.5*,-0.9,5.1,36.3*,14.2,12.8,
O=C(CSc1nc2ccccc2o1)N/N=C/c1ccc(O)c(O)c1,-3.2,16.1,36.8*,1.2,12.8,34.3*,65.9*,29.0,
COc1cc(Sc2ccc(C)cc2)c(OC)cc1N,3.6,0.2,45.8*,6.2,-6.8,33.9*,43.7*,41.1*,
COC(=O)C1CN(Cc2ccc(F)cc2)CCS(=O)(=O)N1Cc1cn(Cc2ccc(F)cc2)nn1 (configuration not stated),·,4.5,·,·,·,4.6,·,·,
Oc1ccc(/C=N/N(Cc2ccccc2)c2ccccc2)c(O)c1O,·,15.3,67.8*,·,10.1,34.5*,55.2*,45.7*,
Cc1cc(/C=N/Nc2ccc([N+](=O)[O-])cn2)c(C)n1-c1ccc(C(=O)O)cc1,7.5,16.6,41.2*,3.3,3.0,41.1*,11.7,59.2*,
CCCCCCCCN1C(=O)[C@@H](CC(=O)NCc2ccc(OC)c(OC)c2)C[C@@]2(C(=O)OC)C1=C[C@H](COCc1ccccc1)O[C@@H]2C,·,0.7,·,·,·,0.1,·,·,
